Laboratory results as given in ChEMBL document CHEMBL1671748, “Subinhibitory concentrations of protein synthesis-inhibiting antibiotics promote increased expression of the agr virulence regulator and production of phenol-soluble modulin cytolysins in community-associated methicillin-resistant Staphylococcus aureus” (2010).
Converted amounts (≈) assume the structure as drawn. The source made the active and inactive calls. The rule behind the calls is not given here.

Key:
[1] = tested on: Staphylococcus aureus; experiment: Decrease in delta toxin levels in Staphylococcus aureus Sanger 252 at subinhibitory concentrations after 24 hrs by RP-HPLC/ESI- MS; type: functional, organism-based
How it was run: (§1)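 Antibiotic at a subinhibitory concentration was added at inoculation (1:100 from precultures) into 1 ml tryptic soy broth and shaken 24 h at 200 rpm. Peptides in culture filtrates were quantified by RP-HPLC/ESI-MS in triplicate. Each concentration started at 1/10 of the published MIC and was adjusted to give minimal growth effect, judged by OD600.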

[2] = tested on: Staphylococcus aureus; experiment: Decrease in PSMbeta1 levels in Staphylococcus aureus Sanger 252 at subinhibitory concentrations after 24 hrs by RP-HPLC/ESI- MS; type: functional, organism-based
How it was run: (§2)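 Antibiotic was added at inoculation (1:100 from preculture) into tryptic soy broth, with an antibiotic-free control, and shaken at 200 rpm for 24 h. Sub-inhibitory levels started at 1/10 of published MICs and were adjusted to give minimal growth effect, with growth tracked by OD600. PSMs in culture filtrates were quantified in triplicate by RP-HPLC/ESI-MS and reported as mean ± SD.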

[3] = tested on: Staphylococcus aureus; experiment: Decrease in delta toxin levels in Staphylococcus aureus USA300 at subinhibitory concentrations after 24 hrs by RP-HPLC/ESI- MS; type: functional, organism-based; how it was run: as §1
[4] = tested on: Staphylococcus aureus; experiment: Decrease in PSMbeta1 levels in Staphylococcus aureus USA300 at subinhibitory concentration after 24 hrs by RP-HPLC/ESI-MS; type: functional, organism-based; how it was run: as §2
[5] = tested on: Staphylococcus aureus; experiment: Antimicrobial activity against community-associated methicillin-resistant Staphylococcus aureus USA300; type: functional
[6] = tested on: Staphylococcus aureus; experiment: Antimicrobial activity against community-associated methicillin-resistant Staphylococcus aureus Sanger 252; type: functional
[7] = tested on: Staphylococcus aureus; experiment: Increase in PSMalpha levels in Staphylococcus aureus USA300 at subinhibitory concentrations after 24 hrs by RP-HPLC/ESI- MS; type: functional, organism-based; how it was run: as §2
[8] = biological target: T1, Accessory gene regulator protein A (Staphylococcus aureus) (UniProt P0A0I7); experiment: Activity of Quorum sensing agr in community-associated methicillin-resistant Staphylococcus aureus USA300 assessed as PSMalpha expression after 8 hrs by qRT-PCR
T1 sequence (whole entry): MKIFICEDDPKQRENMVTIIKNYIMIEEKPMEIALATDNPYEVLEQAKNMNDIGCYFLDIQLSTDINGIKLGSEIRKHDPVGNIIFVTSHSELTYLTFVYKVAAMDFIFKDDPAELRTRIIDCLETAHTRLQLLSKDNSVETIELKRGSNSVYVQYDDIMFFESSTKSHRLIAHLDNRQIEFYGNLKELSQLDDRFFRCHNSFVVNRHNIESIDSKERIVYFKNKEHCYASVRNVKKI
How it was run: (§3)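 LAC (USA300) was grown 8 h in shaken 125-ml flasks with antibiotic at a subinhibitory concentration. psmα and psmβ transcripts were quantified by qRT-PCR, with gyrB transcript as control, in parallel with RNAIII as the agr read-out. Run in triplicate; means ± SD.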

[9] = biological target: T1, Accessory gene regulator protein A (Staphylococcus aureus); experiment: Activity of Quorum sensing agr in community-associated methicillin-resistant Staphylococcus aureus USA300 assessed as PSMbeta expression after 8 hrs by qRT-PCR; how it was run: as §3
[10] = tested on: Staphylococcus aureus; experiment: Decrease in PSMalpha levels in Staphylococcus aureus Sanger 252 at subinhibitory concentrations after 24 hrs by RP-HPLC/ESI- MS; type: functional, organism-based; how it was run: as §2
[11] = tested on: Staphylococcus aureus; experiment: Decrease in PSMalpha levels in Staphylococcus aureus USA300 at subinhibitory concentration after 24 hrs by RP-HPLC/ESI-MS; type: functional, organism-based; how it was run: as §1
[12] = tested on: Staphylococcus aureus; experiment: Increase in PSMalpha levels in Staphylococcus aureus Sanger 252 at subinhibitory concentrations after 24 hrs by RP-HPLC/ESI- MS; type: functional, organism-based; how it was run: as §1

Compound	Activity [1]	Activity [2]	Activity [3]	Activity [4]	MIC [5] [µg/mL]	MIC [6] [µg/mL]	Activity [7]	Activity [8]	Activity [9]	Activity [10]	Activity [11]	Activity [12]
CN[C@H](CC(C)C)C(=O)N[C@H]1C(=O)N[C@@H](CC(N)=O)C(=O)N[C@H]2C(=O)N[C@H]3C(=O)N[C@H](C(=O)N[C@H](C(=O)O)c4cc(O)cc(O)c4-c4cc3ccc4O)[C@H](O)c3ccc(c(Cl)c3)Oc3cc2cc(c3O[C@@H]2O[C@H](CO)[C@@H](O)[C@H](O)[C@H]2O[C@H]2C[C@](C)(N)[C@H](O)[C@H](C)O2)Oc2ccc(cc2Cl)[C@H]1O	inactive	Active	inactive	Active	–	–	–	–	–	–	–	–
O=C(O)c1cn(C2CC2)c2cc(N3CCNCC3)c(F)cc2c1=O [CIPROFLOXACIN]	inactive	Active	inactive	Active	2 (≈ 6.04 µM)	> 16	–	–	–	–	–	–
CCC[C@@H]1C[C@@H](C(=O)N[C@@H]([C@H]2O[C@H](SC)[C@H](O)[C@@H](O)[C@H]2O)[C@H](C)Cl)N(C)C1 [CLINDAMYCIN]	inactive	Active	inactive	Active	0.12 (≈ 0.282 µM)	> 4	Active	Active	Active	–	–	–
CC[C@H]1OC(=O)[C@H](C)[C@@H](O[C@H]2C[C@@](C)(OC)[C@@H](O)[C@H](C)O2)[C@H](C)[C@@H](O[C@@H]2O[C@H](C)C[C@H](N(C)C)[C@H]2O)[C@](C)(O)C[C@@H](C)C(=O)[C@H](C)[C@@H](O)[C@]1(C)O [ERYTHROMYCIN]	inactive	Active	inactive	Active	> 8	> 8	Active	–	–	–	–	–
CC(=O)NC[C@H]1CN(c2ccc(N3CCOCC3)c(F)c2)C(=O)O1 [LINEZOLID]	inactive	Active	inactive	Active	–	1 (≈ 2.96 µM)	Active	–	–	–	–	–
C/C(=C\C(=O)OCCCCCCCCC(=O)O)C[C@@H]1OC[C@H](C[C@@H]2O[C@H]2[C@@H](C)[C@H](C)O)[C@@H](O)[C@H]1O [MUPIROCIN]	Active	Active	inactive	Active	0.12 (≈ 0.24 µM)	0.25 (≈ 0.499 µM)	–	–	–	Active	inactive	–
Cc1onc(-c2ccccc2)c1C(=O)N[C@@H]1C(=O)N2[C@@H]1SC(C)(C)[C@@H]2C(=O)O [OXACILLIN]	inactive	Active	Active	Active	> 16	> 16	–	inactive	inactive	–	Active	inactive
CO[C@H]1/C=C/O[C@@]2(C)Oc3c(C)c(O)c4c(O)c(c(/C=N/N5CCN(C)CC5)c(O)c4c3C2=O)NC(=O)/C(C)=C\C=C\[C@H](C)[C@H](O)[C@@H](C)[C@@H](O)[C@@H](C)[C@H](OC(C)=O)[C@@H]1C [RIFAMPIN]	inactive	Active	inactive	Active	0.004 (≈ 0.00486 µM)	0.004 (≈ 0.00486 µM)	–	–	–	–	–	–
Cc1cc(NS(=O)(=O)c2ccc(N)cc2)no1 [SULFAMETHOXAZOLE]	–	–	–	–	4.75 (≈ 18.8 µM)	4.75 (≈ 18.8 µM)	–	–	–	–	–	–
CN(C)[C@@H]1C(O)=C(C(N)=O)C(=O)[C@@]2(O)C(O)=C3C(=O)c4c(O)cccc4[C@@](C)(O)[C@H]3C[C@@H]12 [TETRACYCLINE]	inactive	Active	inactive	Active	1 (≈ 2.25 µM)	1 (≈ 2.25 µM)	Active	Active	Active	–	–	–
COc1cc(Cc2cnc(N)nc2N)cc(OC)c1OC [TRIMETHOPRIM]	–	–	–	–	0.25 (≈ 0.861 µM)	0.25 (≈ 0.861 µM)	–	–	–	–	–	–
